The values that follow come from ChEMBL document CHEMBL1154069, “Active site directed docking studies: synthesis and pharmacological evaluation of cis-2,6-dimethyl piperidine sulfonamides as inhibitors of acetylcholinesterase” (Eur J Med Chem, 2009).

Experiment [1] has as its system Rattus norvegicus. Briefly: Antiamnesic activity against scopolamine-induced memory loss in rat assessed as basal latency to reach shock free zone 1 at 0.1 mg/kg, ip. Type of experiment: functional. The settings on record: route intraperitoneal.
The target in experiment [2] is Acetylcholinesterase (Homo sapiens, UniProt P22303). In words: Inhibition of human serum AChE by Ellman's assay. On the technique in general: In Ellman's method for cholinesterases, released thiocholine reacts with DTNB.
For experiment [3], the system named is Rattus norvegicus. In words: Antiamnesic activity against scopolamine-induced memory loss in rat assessed as basal latency to reach shock free zone 3 at 0.1 mg/kg, ip. The class given is functional. The settings on record: route intraperitoneal.
The test system of experiment [4] is Rattus norvegicus. In words: Antiamnesic effect against scopolamine-induced memory loss in rat assessed as basal latency to reach shock free zone 2 at 0.1 mg/kg, ip. Type of experiment: functional. The settings on record: route intraperitoneal.
Experiment [5] has as its system Rattus norvegicus. Briefly: Antiamnesic activity against scopolamine-induced acquisition memory loss in rat assessed as times of step-down at 0.1 mg/kg, ip by step-down passive avoidance test. The class given is functional. The settings on record: route intraperitoneal.
Experiment [6] addresses Acetylcholinesterase (Electrophorus electricus, UniProt O42275). In words: Inhibition of electric eel AChE by Ellman's method. The method, boiled down:
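Commercial electric eel enzyme assayed like rat brain AChE: inhibitor, buffer and DTNB preincubated 10 min, acetylthiocholine iodide added, A412 followed each minute over 10 min at 37 °C. Percentage inhibition versus uninhibited activity at varied concentrations; duplicates averaged. Neostigmine reference 25–500 nM.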

Experiment [7] deals with T1, Acetylcholinesterase (Rattus norvegicus, UniProt P37136).
T1 sequence (P37136 whole entry): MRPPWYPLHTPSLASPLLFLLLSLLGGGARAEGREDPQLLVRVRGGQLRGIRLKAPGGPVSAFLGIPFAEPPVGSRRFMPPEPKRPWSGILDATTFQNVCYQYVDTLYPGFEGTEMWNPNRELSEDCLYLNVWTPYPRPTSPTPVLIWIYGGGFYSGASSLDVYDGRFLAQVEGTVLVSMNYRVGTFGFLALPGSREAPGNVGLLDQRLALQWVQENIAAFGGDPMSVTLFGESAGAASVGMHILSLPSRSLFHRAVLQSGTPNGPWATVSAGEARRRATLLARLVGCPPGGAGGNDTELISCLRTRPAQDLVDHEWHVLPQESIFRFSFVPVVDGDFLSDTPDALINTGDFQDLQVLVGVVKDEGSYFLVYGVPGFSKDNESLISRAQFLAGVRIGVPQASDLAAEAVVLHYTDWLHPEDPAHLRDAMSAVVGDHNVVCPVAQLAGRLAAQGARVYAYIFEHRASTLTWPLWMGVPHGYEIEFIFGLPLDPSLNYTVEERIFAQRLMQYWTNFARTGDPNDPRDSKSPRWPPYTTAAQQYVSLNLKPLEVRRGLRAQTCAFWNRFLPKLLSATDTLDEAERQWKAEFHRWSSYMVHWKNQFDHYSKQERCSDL
Briefly: Inhibition of Wistar rat brain homogenate AChE by Ellman's assay. Put shortly: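 Enzyme from Wistar rat brain homogenised 5 min in 0.1 M KH2PO4 pH 8; protein by Lowry (BSA standard). Inhibitor preincubated 10 min with enzyme, buffer and DTNB before adding acetylthiocholine iodide (fresh, pH 7 phosphate). A412 read every 1 min for 10 min at 37 °C. Activity as percentage of uninhibited enzyme; duplicates, means reported.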

For experiment [8], the system named is Rattus norvegicus. Briefly: Antiamnesic activity against scopolamine-induced memory loss in rat assessed as reversal of number of mistakes made in 15 min at 0.1 mg/kg, ip. The class given is functional, organism-based. The arrangement: dose 0.1 mg/kg.

Molecules are shown by their SMILES. Active and inactive are the calls of the source. The rule behind the calls is not given here.

Chain of Acetylcholinesterase (Electrophorus electricus, UniProt O42275) (O42275 whole entry): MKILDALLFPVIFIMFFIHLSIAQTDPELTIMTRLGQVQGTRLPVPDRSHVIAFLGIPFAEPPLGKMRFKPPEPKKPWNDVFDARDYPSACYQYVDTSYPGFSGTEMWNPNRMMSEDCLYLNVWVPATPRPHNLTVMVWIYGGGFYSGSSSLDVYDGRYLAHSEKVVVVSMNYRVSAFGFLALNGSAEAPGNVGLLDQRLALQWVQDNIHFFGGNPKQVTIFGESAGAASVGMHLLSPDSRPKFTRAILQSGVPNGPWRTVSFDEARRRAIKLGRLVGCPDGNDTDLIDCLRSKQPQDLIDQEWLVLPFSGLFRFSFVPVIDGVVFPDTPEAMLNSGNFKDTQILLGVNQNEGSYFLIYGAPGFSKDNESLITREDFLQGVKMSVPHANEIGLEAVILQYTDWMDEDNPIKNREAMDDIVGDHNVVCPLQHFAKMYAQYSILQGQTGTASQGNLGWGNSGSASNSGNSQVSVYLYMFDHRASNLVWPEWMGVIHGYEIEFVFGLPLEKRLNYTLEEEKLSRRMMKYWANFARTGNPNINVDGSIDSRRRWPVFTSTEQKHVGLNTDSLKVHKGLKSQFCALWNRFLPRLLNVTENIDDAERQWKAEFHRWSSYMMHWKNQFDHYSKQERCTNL
Chain of Acetylcholinesterase (Homo sapiens, UniProt P22303) (P22303 whole entry): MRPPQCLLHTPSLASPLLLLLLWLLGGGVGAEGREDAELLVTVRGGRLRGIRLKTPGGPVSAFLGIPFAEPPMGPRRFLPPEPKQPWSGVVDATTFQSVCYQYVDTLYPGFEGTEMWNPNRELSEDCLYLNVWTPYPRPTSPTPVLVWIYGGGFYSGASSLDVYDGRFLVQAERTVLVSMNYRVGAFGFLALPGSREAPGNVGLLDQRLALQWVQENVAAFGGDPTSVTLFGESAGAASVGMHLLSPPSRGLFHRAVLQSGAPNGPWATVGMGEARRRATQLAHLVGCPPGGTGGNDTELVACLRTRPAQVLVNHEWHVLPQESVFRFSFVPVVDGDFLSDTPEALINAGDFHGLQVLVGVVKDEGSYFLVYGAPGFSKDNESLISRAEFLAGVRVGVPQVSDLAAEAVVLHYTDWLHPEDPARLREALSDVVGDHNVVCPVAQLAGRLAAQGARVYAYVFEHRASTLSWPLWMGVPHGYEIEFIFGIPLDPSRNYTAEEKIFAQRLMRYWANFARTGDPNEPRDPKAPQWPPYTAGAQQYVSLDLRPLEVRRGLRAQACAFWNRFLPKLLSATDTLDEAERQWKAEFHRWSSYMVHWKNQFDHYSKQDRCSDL

What is called IC50 is the midpoint of a concentration-inhibition curve. Turning to `C[C@@H]1CCC[C@H](C)N1S(=O)(=O)c1ccc(Cl)cc1`, the Activity with Rattus norvegicus [1] was determined as 25 s; in the experiment on Rattus norvegicus [3] it was 5 s; in the experiment with Rattus norvegicus [4], 8 s; in the experiment with Rattus norvegicus [5] it was 3 times. Besides, the IC50 is 318 nM at Acetylcholinesterase [2], 312 nM at Acetylcholinesterase [6] and 325 nM against Acetylcholinesterase [7].

As for `C[C@@H]1CCC[C@H](C)N1S(=O)(=O)c1cc(Cl)ccc1Cl`, the Activity in the experiment on Rattus norvegicus [1] was found to be 16 s; in the experiment with Rattus norvegicus [3], 0.8 s; in the experiment with Rattus norvegicus [4], 4 s; in the experiment on Rattus norvegicus [5], 2 times. The IC50 on Acetylcholinesterase [2] was found to be 90 nM; against Acetylcholinesterase [6], 81 nM; at Acetylcholinesterase [7] it was 75 nM. The outcome in the experiment with Rattus norvegicus [8] was Active.

For the molecule `C[C@@H]1CCC[C@H](C)N1S(C)(=O)=O`, the Activity in the experiment on Rattus norvegicus [1] was found to be 20 s; with Rattus norvegicus [3] it was 0.7 s; in the experiment with Rattus norvegicus [4] it was 4 s; in the experiment on Rattus norvegicus [5], 2 times. Also, the results for the IC50 at Acetylcholinesterase [2], against Acetylcholinesterase [6] and against Acetylcholinesterase [7] were 75 nM, 90 nM and 85 nM, respectively. The outcome in the experiment on Rattus norvegicus [8] was Active.

Turning to `Cc1ccc(S(=O)(=O)N2[C@H](C)CCC[C@@H]2C)cc1`, the Activity amounted to 27 s in the experiment with Rattus norvegicus [1], 5 s with Rattus norvegicus [3], 8 s in the experiment with Rattus norvegicus [4] and 4 times in the experiment with Rattus norvegicus [5]. Also, the values for the IC50 at Acetylcholinesterase [2], at Acetylcholinesterase [6] and against Acetylcholinesterase [7] were 368 nM, 365 nM and 362 nM, respectively.

For the molecule `C[C@@H]1CCC[C@H](C)N1S(=O)(=O)c1cccc([N+](=O)[O-])c1`, the Activity in the experiment on Rattus norvegicus [1] was determined as 22 s; with Rattus norvegicus [3], 4 s; in the experiment on Rattus norvegicus [4] it was 6 s; with Rattus norvegicus [5], 4 times. For the same molecule, the IC50 at Acetylcholinesterase [2] was found to be 192 nM; at Acetylcholinesterase [6], 200 nM; against Acetylcholinesterase [7] it was 186 nM. Further, the result in the experiment with Rattus norvegicus [8] was Active.

Consider `CN(C)C(=O)Oc1cccc([N+](C)(C)C)c1` [NEOSTIGMINE BROMIDE], for which the IC50 against Acetylcholinesterase [6] is 53 nM; against Acetylcholinesterase [7], 40 nM.

Take `C[C@@H]1CCC[C@H](C)N1S(=O)(=O)c1ccccc1`: the Activity with Rattus norvegicus [1] came out at 26 s; in the experiment on Rattus norvegicus [3] it was 4 s; with Rattus norvegicus [4] it was 7 s; with Rattus norvegicus [5], 4 times. The IC50 was 392 nM on Acetylcholinesterase [2], 388 nM at Acetylcholinesterase [6] and 362 nM against Acetylcholinesterase [7].

`C[C@@H]1CCC[C@H](C)N1S(=O)(=O)c1ccc(C(C)(C)C)cc1`: the Activity in the experiment with Rattus norvegicus [1] came out at 28 s; with Rattus norvegicus [3] it was 6 s; in the experiment on Rattus norvegicus [4], 9 s; in the experiment on Rattus norvegicus [5], 4 times. The half-inhibitory concentration (IC50) at Acetylcholinesterase [2] is 458 nM; at Acetylcholinesterase [6], 450 nM; on Acetylcholinesterase [7], 463 nM.

On to `C[C@@H]1CCC[C@H](C)N1S(=O)(=O)c1ccccc1[N+](=O)[O-]`, for which the Activity in the experiment with Rattus norvegicus [1] was 17 s; in the experiment on Rattus norvegicus [3], 0.9 s; with Rattus norvegicus [4] it was 5 s; in the experiment with Rattus norvegicus [5], 2 times. The IC50 was found to be 185 nM against Acetylcholinesterase [2], 180 nM against Acetylcholinesterase [6] and 195 nM at Acetylcholinesterase [7]. Moreover, in the experiment on Rattus norvegicus [8], the outcome was Active.

Regarding `C[C@@H]1CCC[C@H](C)N1S(=O)(=O)c1ccc([N+](=O)[O-])cc1`, the Activity worked out at 34 s in the experiment on Rattus norvegicus [1], 7 s in the experiment on Rattus norvegicus [3], 9 s with Rattus norvegicus [4] and 3 times in the experiment with Rattus norvegicus [5]. Besides, the IC50 was determined as 1150 nM on Acetylcholinesterase [2], 1210 nM against Acetylcholinesterase [6] and 1200 nM against Acetylcholinesterase [7].
